# Measurements as given in ChEMBL document CHEMBL3244145, “Synthesis and quantitative structure--activity relationships of some antibacterial 3-formylrifamycin SV N-(4-substituted phenyl)piperazinoacethydrazones” (J Med Chem, 1978).
# Activity calls are given as the source filed them. No cut-off for these calls is given here.
# Columns and labels:
# Bacillus subtilis = experiment: Antimicrobial activity against Bacillus subtilis 104 by serial dilution method; type: functional; conditions: for MIC: Bacillus subtilis, 104
# Staphylococcus aureus = experiment: Antimicrobial activity against Staphylococcus aureus 11 by serial dilution method; type: functional; conditions: for MIC: Staphylococcus aureus, 11
# Clostridium perfringens = experiment: Antimicrobial activity against Clostridium perfringens 2 by serial dilution method; type: functional; conditions: for MIC: Clostridium perfringens, 2
# Summary of the method: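 Broth MICs were determined by serial dilution of the hydrazones, run in triplicate. Where results differed, the standard deviation of the three determinations is reported.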
# Mycolicibacterium phlei = experiment: Antimicrobial activity against Mycobacterium phlei 111 by serial dilution method; type: functional; conditions: for MIC: Mycolicibacterium phlei, 111
# [1] = tested on: Mycobacterium tuberculosis; experiment: Antimicrobial activity against Mycobacterium tuberculosis H37Rv by agar dilution method; type: functional; conditions: for MIC: Mycobacterium tuberculosis, H37Rv
# Summary of the method: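 Agar dilution: the hydrazone is dissolved in warm Middlebrook agar and serially diluted into two quadrants of a quartered dish, with two drug-free quadrants. After cooling, 0.1 mL of M. tuberculosis suspension (McFarland no. 1, set spectrophotometrically) is inoculated. Plates are incubated 14 days at 37 °C under 5% CO2 and scored for colonies. Run in duplicate.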
# Vaccinia virus = experiment: Antiviral activity against Vaccinia virus infected in L929 cells assessed as reduction in plaque formation after 3 to 4 days by crystal violet staining method; type: functional, organism-based; conditions: Orthopoxvirus vaccinia
# L929 = experiment: Cytotoxicity against mouse L929 cells by microscopic analysis; type: cell-based
Compound,log(1/C) (Bacillus subtilis),MIC (Bacillus subtilis),log(1/C) (Staphylococcus aureus),MIC (Staphylococcus aureus),log(1/C) (Clostridium perfringens),MIC (Clostridium perfringens),log(1/C) (Mycolicibacterium phlei),MIC (Mycolicibacterium phlei),log(1/C) [1],MIC [1],Activity (Vaccinia virus),Activity (L929)
CO[C@H]1/C=C/O[C@@]2(C)Oc3c(C)c(O)c4c(O)c(c(/C=N/NC(=O)CN5CCN(c6ccc(C(F)(F)F)cc6)CC5)c(O)c4c3C2=O)NC(=O)/C(C)=C\C=C\[C@H](C)[C@H](O)[C@@H](C)[C@@H](O)[C@@H](C)[C@H](OC(C)=O)[C@@H]1C,5.01,9.8 µg/mL,7.62,0.024 µg/mL,8.7,2 ng/mL,5.14,7.38 µg/mL,4.75,18 µg/mL,inactive,Toxic
COc1ccc(N2CCN(CC(=O)N/N=C/c3c4c(O)c5c(O)c(C)c6c(c5c3O)C(=O)[C@@](C)(O/C=C/[C@H](OC)[C@@H](C)[C@@H](OC(C)=O)[C@H](C)[C@H](O)[C@H](C)[C@@H](O)[C@@H](C)/C=C/C=C(/C)C(=O)N4)O6)CC2)cc1,4.93,11.3 µg/mL,7.26,0.054 µg/mL,8.14,7 ng/mL,5.27,5.25 µg/mL,4.81,15 µg/mL,inactive,Toxic
CO[C@H]1/C=C/O[C@@]2(C)Oc3c(C)c(O)c4c(O)c(c(/C=N/NC(=O)CN5CCN(c6ccc(C(C)(C)C)cc6)CC5)c(O)c4c3C2=O)NC(=O)/C(C)=C\C=C\[C@H](C)[C@H](O)[C@@H](C)[C@@H](O)[C@@H](C)[C@H](OC(C)=O)[C@@H]1C,5.32,4.8 µg/mL,7.49,0.033 µg/mL,8.7,2 ng/mL,5.44,3.63 µg/mL,5.12,7.5 µg/mL,inactive,Toxic
CCc1ccc(N2CCN(CC(=O)N/N=C/c3c4c(O)c5c(O)c(C)c6c(c5c3O)C(=O)[C@@](C)(O/C=C/[C@H](OC)[C@@H](C)[C@@H](OC(C)=O)[C@H](C)[C@H](O)[C@H](C)[C@@H](O)[C@@H](C)/C=C/C=C(/C)C(=O)N4)O6)CC2)cc1,5.25,5.5 µg/mL,7.57,0.026 µg/mL,8.51,3 ng/mL,5.16,6.75 µg/mL,4.72,18.6 µg/mL,inactive,Toxic
CO[C@H]1/C=C/O[C@@]2(C)Oc3c(C)c(O)c4c(O)c(c(/C=N/NC(=O)CN5CCN(c6ccc(Oc7ccccc7)cc6)CC5)c(O)c4c3C2=O)NC(=O)/C(C)=C\C=C\[C@H](C)[C@H](O)[C@@H](C)[C@@H](O)[C@@H](C)[C@H](OC(C)=O)[C@@H]1C,5.32,5 µg/mL,7.74,0.019 µg/mL,8.11,8 ng/mL,5.24,6 µg/mL,4.84,15 µg/mL,inactive,Toxic
CO[C@H]1/C=C/O[C@@]2(C)Oc3c(C)c(O)c4c(O)c(c(/C=N/NC(=O)CN5CCN(c6ccc([N+](=O)[O-])cc6)CC5)c(O)c4c3C2=O)NC(=O)/C(C)=C\C=C\[C@H](C)[C@H](O)[C@@H](C)[C@@H](O)[C@@H](C)[C@H](OC(C)=O)[C@@H]1C,4.9,12.3 µg/mL,7.6,0.025 µg/mL,8.3,5 ng/mL,4.93,11.5 µg/mL,4.74,18 µg/mL,inactive,Toxic
CO[C@H]1/C=C/O[C@@]2(C)Oc3c(C)c(O)c4c(O)c(c(/C=N/N5CCN(C)CC5)c(O)c4c3C2=O)NC(=O)/C(C)=C\C=C\[C@H](C)[C@H](O)[C@@H](C)[C@@H](O)[C@@H](C)[C@H](OC(C)=O)[C@@H]1C [RIFAMPIN],6.59,0.21 µg/mL,> 8.07,< 0.007 µg/mL,8.44,3 ng/mL,6.48,0.27 µg/mL,5.91,1 µg/mL,,
CO[C@H]1/C=C/O[C@@]2(C)Oc3c(C)c(O)c4c(O)c(c(/C=N/NC(=O)CN5CCN(c6ccccc6)CC5)c(O)c4c3C2=O)NC(=O)/C(C)=C\C=C\[C@H](C)[C@H](O)[C@@H](C)[C@@H](O)[C@@H](C)[C@H](OC(C)=O)[C@@H]1C,5.24,5.4 µg/mL,7.22,0.057 µg/mL,8.13,7 ng/mL,5.12,7.13 µg/mL,5.03,8.7 µg/mL,inactive,Toxic
CO[C@H]1/C=C/O[C@@]2(C)Oc3c(C)c(O)c4c(O)c(c(/C=N/NC(=O)CN5CCN(c6ccc(C)cc6)CC5)c(O)c4c3C2=O)NC(=O)/C(C)=C\C=C\[C@H](C)[C@H](O)[C@@H](C)[C@@H](O)[C@@H](C)[C@H](OC(C)=O)[C@@H]1C,5.27,5.1 µg/mL,7.4,0.038 µg/mL,8.14,7 ng/mL,5.14,7 µg/mL,4.96,10.5 µg/mL,inactive,Toxic
CO[C@H]1/C=C/O[C@@]2(C)Oc3c(C)c(O)c4c(O)c(c(/C=N/NC(=O)CN5CCN(c6ccc(C(C)C)cc6)CC5)c(O)c4c3C2=O)NC(=O)/C(C)=C\C=C\[C@H](C)[C@H](O)[C@@H](C)[C@@H](O)[C@@H](C)[C@H](OC(C)=O)[C@@H]1C,5.3,4.9 µg/mL,7.56,0.027 µg/mL,8.52,3 ng/mL,5.48,3.25 µg/mL,5.04,9 µg/mL,inactive,Toxic
CO[C@H]1/C=C/O[C@@]2(C)Oc3c(C)c(O)c4c(O)c(c(/C=N/NC(=O)CN5CCN(c6ccc(NC(C)=O)cc6)CC5)c(O)c4c3C2=O)NC(=O)/C(C)=C\C=C\[C@H](C)[C@H](O)[C@@H](C)[C@@H](O)[C@@H](C)[C@H](OC(C)=O)[C@@H]1C,4.92,12 µg/mL,7.22,0.06 µg/mL,8,10 ng/mL,4.59,31 µg/mL,4.74,18 µg/mL,inactive,Toxic
CO[C@H]1/C=C/O[C@@]2(C)Oc3c(C)c(O)c4c(O)c(c(/C=N/NC(=O)CN5CCN(c6ccc(Cl)cc6)CC5)c(O)c4c3C2=O)NC(=O)/C(C)=C\C=C\[C@H](C)[C@H](O)[C@@H](C)[C@@H](O)[C@@H](C)[C@H](OC(C)=O)[C@@H]1C,5.31,4.8 µg/mL,7.43,0.036 µg/mL,8.21,6 ng/mL,5.19,6.38 µg/mL,4.91,12 µg/mL,inactive,Toxic
